Screening results from PubChem BioAssay.
In the library only some 9.4% were active in any assay of this set; here they are far more common.
L major viab = Leishmania major promastigote growth inhibition, primary screen | Leishmania major promastigotes, resazurin fluorescence viability | inhibition, % at 10 µM | 200,000 compounds, 9% hits | AID 1063, 2008; in the data active means inhibition above about 50%;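 further: promastigotes grown with compound for 44 hours at 28 °C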
Beta cell apopt = inhibitors of cytokine-induced beta cell apoptosis, primary screen, luminescence. protection from apoptosis, % (test concentration not listed). 300,000 compounds, 0.8% hits. INS-1E cytokine-induced death, ATP luminescence, 48 h; percent of positive-control rescue, neutral wells zero. AID 435005, 2010;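 active means Every replicate reaches about 75%, or at least half do and their mean reaches it too, limit read from the data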;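 further: higher means more ATP so stronger rescue from cytokine killing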
Mdm2-MdmX inh = inhibitors of human Mdm2-MdmX association, primary screen, cell-based, luminescence, split luciferase, SaOS-2, uHTS. 330,000 compounds, 3% hits. inhibition, % at 8 µM. Protein Mdm4 (Homo sapiens) + E3 ubiquitin-protein ligase Mdm2 (Homo sapiens), …. SaOS-2 split-luciferase Mdm2/MdmX complementation. AID 485346, 2010;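 active means inhibition of at least 50% at 8 µM in the primary screen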
Target sequence (O15151 whole entry, looked up): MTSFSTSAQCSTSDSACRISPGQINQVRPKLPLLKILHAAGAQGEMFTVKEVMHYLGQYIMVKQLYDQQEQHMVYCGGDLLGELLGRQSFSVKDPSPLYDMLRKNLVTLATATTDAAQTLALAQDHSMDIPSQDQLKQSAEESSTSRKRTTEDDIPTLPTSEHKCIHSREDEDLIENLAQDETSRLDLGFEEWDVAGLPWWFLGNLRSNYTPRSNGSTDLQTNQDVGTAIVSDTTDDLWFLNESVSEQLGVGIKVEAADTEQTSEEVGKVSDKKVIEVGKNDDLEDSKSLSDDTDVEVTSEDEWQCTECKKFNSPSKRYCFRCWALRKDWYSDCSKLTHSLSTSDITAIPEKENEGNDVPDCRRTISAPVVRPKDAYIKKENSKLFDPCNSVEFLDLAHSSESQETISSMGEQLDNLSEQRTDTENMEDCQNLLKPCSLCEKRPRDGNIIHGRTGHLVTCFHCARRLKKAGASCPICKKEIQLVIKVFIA
Target sequence (Q00987 whole entry, looked up): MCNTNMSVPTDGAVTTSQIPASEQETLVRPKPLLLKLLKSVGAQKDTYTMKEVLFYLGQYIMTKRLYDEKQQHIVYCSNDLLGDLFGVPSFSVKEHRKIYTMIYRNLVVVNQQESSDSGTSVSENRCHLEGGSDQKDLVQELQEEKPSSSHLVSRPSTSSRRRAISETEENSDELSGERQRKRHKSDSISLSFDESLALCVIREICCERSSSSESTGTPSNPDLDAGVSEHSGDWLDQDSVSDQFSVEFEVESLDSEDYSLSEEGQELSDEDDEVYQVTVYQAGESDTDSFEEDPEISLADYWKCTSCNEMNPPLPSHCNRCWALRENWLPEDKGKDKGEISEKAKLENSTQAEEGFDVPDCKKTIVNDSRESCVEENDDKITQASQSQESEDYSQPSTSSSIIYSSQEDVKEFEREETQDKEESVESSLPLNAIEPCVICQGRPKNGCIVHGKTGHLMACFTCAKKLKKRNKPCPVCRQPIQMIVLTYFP
SKKanGAS inh = S. pyogenes SKKanGAS growth inhibitors in kanamycin, primary screen, streptokinase expression inhibitor project, SKKanGAS strain, BacTiter-Glo luminescence; AID 1662, 2009; inhibition, % at 7.5 µM; 300,000 compounds, 1.3% hits; 6 h;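 active means mean replicate score, as percent of positive control median, at least 50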;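 further: strain carries kanamycin resistance gene driven by streptokinase promoter and grows in 40 µg/ml kanamycin; loss of luminescence reflects streptokinase promoter inhibition or plain growth inhibition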
T cruzi inh = inhibitors of intracellular T. cruzi growth, primary screen, luminescence, NIH3T3 host cells | 300,000 compounds, 1.4% hits | inhibition, % (concentration not given with the values) | T. cruzi beta-gal in NIH3T3, 90 h;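 active means mean inhibition across valid replicates above about 55%, limit read from the data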;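 further: signal also drops with host cell toxicity which is not excluded here; higher percent means less beta-gal luminescence so fewer parasites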
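Read-out: Parasite load inhibition, % | Test system: Mouse NIH/3T3 fibroblasts infected with β-gal-expressing T. cruzi Tulahuen C4 | Amount: 5,000 cells/well | Medium: DMEM, 2% fetal bovine serum | Signal: GalScreen β-gal luminescence, detergent lysis, 60 min | Timing: 3 h attach, ≥90 h co-culture | Also added: Tulahuen C4 trypomastigotes, 5000/well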
CSC inhib = cancer stem cell viability inhibitors, primary screen, luminescence; cancer stem cell-like cells viability; inhibition, % at 7.5 µM; 300,000 compounds, 1.1% hits; in the data active means inhibition above about 75%; tested in HMLE shEcad cells
Mdm2-MdmX conf = Mdm2-MdmX complex disruptors, retested hits, confirmation, luminescence, single concentration; shares compounds with Mdm2-MdmX inh; Mdm2-MdmX binding, luminescent assay; inhibition, % at 8 µM; 10,000 compounds, 55% hits; in the data active means inhibition above about 40%
FLuc counter = full-length luciferase signal inhibition, confirmation, counter-screen for Mdm2/MdmX interaction inhibitor project, cell-based, single concentration, SaOS-2; shares compounds with Mdm2-MdmX inh; SaOS-2 full-length luciferase counterscreen, luminescence; inhibition, % at 8 µM; 6,200 compounds, 77% hits;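 active means mean inhibition at 8 µM reaching about 37%, which flags the compound as non-specific, limit read from the data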;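 further: p53-null SaOS-2 cells with luciferase driven by a doxycycline-inducible promoter; compound on cells about two nights before reading with doxycycline added after day one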
A number is an active result; – = inactive; ? = inconclusive; · = no result given.

SMILES	L major viab	Beta cell apopt	Mdm2-MdmX inh	SKKanGAS inh	T cruzi inh	CSC inhib	Mdm2-MdmX conf	FLuc counter
CC(=O)Nc1sc(N/N=C\c2ccccc2Cl)nc1-c1cccs1	–	–	50.5	–	–	–	60.8	96.5
NC(=O)c1nsc(C(=O)N(c2ccc3c(c2)OCO3)C(C(=O)NCC2CCCO2)c2ccc(F)cc2)c1N (stereo not given)	·	–	–	–	–	–	·	·
O=C(CN1C(=O)c2ccccc2S1(=O)=O)c1ccc2c(c1)OCCCO2	·	–	94.9	–	–	–	81.0	56.2
CCCOc1c(OC)cccc1C1CC(=O)Nc2cc3c(cc21)OCO3 (stereo not given)	–	·	55	–	–	–	51	68
CC(C)CCNCC(O)CON=C1c2ccccc2-c2ccccc21 (stereo not given)	88	–	95	–	–	–	41	69
NC(N)=N/N=C/c1ccc(OCc2ccccc2)cc1	101	82	55	–	71	–	–	·
O=C(/C=C/c1cccc([N+](=O)[O-])c1)NCc1cccnc1	–	–	–	–	–	·	·	·
COc1ccc(/C=N/NC(=O)c2csc(-n3nc(C)cc3C(F)(F)F)n2)cc1	–	–	50	–	–	–	48	70
C=CCCC(=O)Nc1nc(C)c(-c2csc(Nc3ccc(Cl)cc3Cl)n2)s1	–	–	54	?	–	–	–	·
C/C(=N\NC(=O)C(C)Oc1ccc([N+](=O)[O-])cc1)c1ccccn1 (stereo not given)	100	90	54	–	?	–	–	·
Cc1cc(C(=O)N/N=C/c2cc(Br)ccc2OC(=O)c2ccccc2Cl)n[nH]1	98	·	57	–	–	·	46	53
COc1cc(C=O)c(Br)cc1OCc1ccc(C)cc1	–	–	–	–	–	–	·	·
CN(C(=O)c1cccc(NC(=O)Cc2cccc([N+](=O)[O-])c2)c1)C1CCCC1	·	–	–	·	·	·	·	·
Nc1ncnc(N2CCc3ccccc32)c1[N+](=O)[O-]	–	–	82	–	–	–	85	52
COc1cc2c(cc1OC)CN(c1nc(CN3CCOCC3)nc3sc4c(c13)CCC(C)C4)CC2 (stereo not given)	–	–	64	–	–	–	–	74
COc1ccc(/C=N\NC(=S)SCN2C(=O)C3CCC(C)(C2=O)C3(C)C)cc1 (stereo not given)	–	–	–	–	–	–	·	·
COc1cc(/C=N/n2c(=S)[nH]nc(C)c2=O)cc([N+](=O)[O-])c1O	–	·	–	–	–	–	·	·
O=C(COc1ccc(Cl)cc1)NCc1n[nH]c(=O)c2ccccc12	·	·	–	–	–	–	·	·
CC(C)NC(=O)CCn1ccc2cc(S(=O)(=O)N3CCCC3)ccc21	·	–	–	–	–	–	·	·
CNc1nc(NCc2ccccc2)c2ccccc2n1	·	–	66	–	–	–	–	·
Cc1ccc(-n2c(C)c([N+](=O)[O-])c3ccc(O)cc32)cc1	·	–	–	–	–	–	65	–
N#Cc1ccc(Nc2nc(-c3ccc(O)cc3O)cs2)cc1C(F)(F)F	·	–	69	·	·	85	61	55
COC(=O)c1cc(-c2ccc(Br)cc2)c2c(=O)n(C)c(=O)n(C)c2n1	·	–	72	52	–	–	–	·
CN1CCN(CCCNC(=O)CCC(=O)N2CCOc3ccccc32)CC1	·	–	–	–	–	–	·	·
C/C(=N\NC(=S)Nc1ccccc1C)c1ccc(O)cc1	–	–	–	–	–	–	·	·
SMILES	L major viab	Beta cell apopt	Mdm2-MdmX inh	SKKanGAS inh	T cruzi inh	CSC inhib	Mdm2-MdmX conf	FLuc counter
CC1CCc2nc(NC(=O)c3ccc(S(=O)(=O)N4CCCc5ccccc54)cc3)sc2C1 (stereo not given)	–	–	58	–	61	–	–	·
COc1cccc(N(C(=O)c2ccco2)c2nc(-c3sc(NC(=O)c4ccco4)nc3C)cs2)c1	–	–	74	–	–	–	49	62
COc1ccc(NC(=O)c2cc(S(=O)(=O)N3CCOCC3)ccc2C)cc1S(=O)(=O)N1CCOCC1	·	–	–	·	·	–	·	·
COc1cc(CNC2CCCC2)cc(Cl)c1OCc1ccccc1Cl	100	?	52	–	77	80	–	·
FC(F)(F)c1cc(NC2CCCCC2)ccn1	·	–	–	–	–	–	·	·
Cc1onc(-c2ccccc2)c1C(=O)N/N=C/c1cc(Br)c(O)c(Br)c1	·	·	–	–	–	·	·	·
CCCn1c(SCC(=O)Nc2ccc3c(c2)OCCO3)n[nH]c1=O	·	·	–	·	·	·	·	·
Cc1cccc(C(=O)O/N=C(\N)Cc2ccc([N+](=O)[O-])cc2)c1	–	–	89	–	–	–	56	54
CC1CCN(S(=O)(=O)c2ccc(C(=O)Nc3nnc(-c4ccco4)o3)cc2)CC1	·	–	54	?	–	–	48	–
COCCNC(=O)CN(Cc1cccs1)C(=O)CCC(=O)Nc1nccs1	–	·	–	–	–	–	·	·
Cc1ccc(OCC(=O)Nc2cccc(S(=O)(=O)N3CCCCCC3)c2)c([N+](=O)[O-])n1	–	–	–	–	–	–	·	·
O=C(Oc1ccc2c(c1)OCO2)c1cc2c(s1)CCC2	–	–	97	–	–	–	78	–
COc1ccc2c(c1)c(=O)oc1cc(OCC(=O)NC3CC3)ccc12	–	–	53	–	–	·	–	·
CC(=O)N(C)c1ccc(OCC(O)Cn2c3ccc(Cl)cc3c3cc(Cl)ccc32)cc1 (stereo not given)	–	–	82	65	–	105	45	54
CCC(=O)Nc1ccc(C(=O)NNC(=O)c2cc(OC)c(OC)c(OC)c2)cc1	–	–	–	–	–	·	·	·
CS(=O)(=O)c1ccc(C(=O)OCC(=O)NCc2cccs2)cc1[N+](=O)[O-]	·	–	73	·	·	·	53	–
CS(=O)(=O)c1ccc(NC(=O)CCN2C(=O)C3CCCCC3C2=O)cc1 (stereo not given)	·	–	–	–	–	–	·	·
COc1ccc(-c2csc(NC3OC(=O)c4c3ccc(OC)c4OC)n2)cc1OC (stereo not given)	·	–	78	–	–	–	62	70
